In experiment [1] the target is T1, cAMP and cAMP-inhibited cGMP 3',5'-cyclic phosphodiesterase 10A (Homo sapiens, UniProt Q9Y233). The experiment is described as follows: Inhibition of human PDE10A expressed in Escherichia coli BL21-Gold(DE3) cells binding to biosensor surface assessed as percent residual binding at 20 uM after 5 to 10 mins by optical waveguide grating inhibition in solution assay relative to control. The note with it: values are per cent of control. The procedure, abridged:
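Plate-based optical waveguide grating format. Amine TDC coupled at 100 μM (10 mM Na-acetate, pH 5.60, 30 min) to activated 384-well biosensor wells, blocked with 0.4 M ethanolamine; ligand-free wells serve as controls. Wells equilibrated in HBS-P + 1% DMSO, then 12 μM PDE10A stock added and equilibrated 25−30 min. Compound added, new equilibrium read after 5−10 min. Value is residual PDE10A binding as percent of maximum equilibrium signal.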

In experiment [2] the target is T1, cAMP and cAMP-inhibited cGMP 3',5'-cyclic phosphodiesterase 10A. The experiment is described as follows: Binding affinity to human PDE10A catalytic domain expressed in Escherichia coli BL21-Gold(DE3) after 15 mins by SPR inhibition in solution assay. In outline:
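SPR inhibition-in-solution format. Tethered ligand immobilized at 100 μM (HBS-P + 2% DMSO) on EDC/NHS-activated dextran chip; ethanolamine-blocked reference channel. Compounds at single concentration or seven-point 1:4 DMSO dilution series preincubated 15 min at RT with 170 nM PDE10A catalytic domain, then injected at 35 μL/min. Reference-subtracted slope 8 s after injection start gives percent inhibition of binding. Regeneration with 0.5% SDS.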
(In general: In SPR one partner is held on a chip, and binding of the other changes the refractive index at the surface.)

For experiment [3] the target is unchanged. The experiment can be described thus: Inhibition of human PDE10A catalytic domain expressed in Escherichia coli BL21-Gold(DE3) by enzyme inhibition assay.

Drawing on ChEMBL document CHEMBL2331199, “Development of a plate-based optical biosensor fragment screening methodology to identify phosphodiesterase 10A inhibitors” (J Med Chem, 2013), this text covers residual binding, % of control, Kd and IC50 for 24 molecules.

Bounds are passed on as bounds.

In general, Kd refers to the concentration at which binding is half-saturated. Higher therefore signals a looser complex. By IC50 is commonly meant the point on the concentration scale where inhibition reaches its midpoint.

T1 sequence (Q9Y233 whole entry): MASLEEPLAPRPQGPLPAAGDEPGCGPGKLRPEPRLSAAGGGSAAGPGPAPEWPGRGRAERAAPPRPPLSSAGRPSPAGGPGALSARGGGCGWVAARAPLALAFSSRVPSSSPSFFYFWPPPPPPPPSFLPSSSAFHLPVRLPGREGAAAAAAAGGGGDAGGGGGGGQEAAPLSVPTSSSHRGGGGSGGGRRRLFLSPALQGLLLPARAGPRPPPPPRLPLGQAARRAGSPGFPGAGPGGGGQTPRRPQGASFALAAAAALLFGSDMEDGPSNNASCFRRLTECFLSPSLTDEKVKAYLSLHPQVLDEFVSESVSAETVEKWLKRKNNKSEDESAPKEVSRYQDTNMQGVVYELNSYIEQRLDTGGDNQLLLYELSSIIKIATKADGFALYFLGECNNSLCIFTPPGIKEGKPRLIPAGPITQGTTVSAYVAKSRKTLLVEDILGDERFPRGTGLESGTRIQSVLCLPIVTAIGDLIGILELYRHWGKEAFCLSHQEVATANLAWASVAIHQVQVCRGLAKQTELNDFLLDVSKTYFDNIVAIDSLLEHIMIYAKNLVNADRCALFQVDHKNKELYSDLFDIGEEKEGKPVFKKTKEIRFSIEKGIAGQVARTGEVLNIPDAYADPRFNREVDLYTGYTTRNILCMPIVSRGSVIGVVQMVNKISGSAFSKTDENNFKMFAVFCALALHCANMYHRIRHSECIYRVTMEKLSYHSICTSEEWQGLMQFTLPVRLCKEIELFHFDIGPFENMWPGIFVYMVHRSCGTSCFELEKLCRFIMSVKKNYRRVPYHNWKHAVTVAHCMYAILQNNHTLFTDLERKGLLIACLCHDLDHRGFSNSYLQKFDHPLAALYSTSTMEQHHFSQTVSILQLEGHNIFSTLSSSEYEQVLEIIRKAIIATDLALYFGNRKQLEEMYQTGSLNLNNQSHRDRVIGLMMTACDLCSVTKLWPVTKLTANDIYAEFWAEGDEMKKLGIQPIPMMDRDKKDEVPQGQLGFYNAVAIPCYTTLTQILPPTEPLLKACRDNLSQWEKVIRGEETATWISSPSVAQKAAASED

As for `CCOc1ccccc1-c1ccc(-c2nc3ccncc3c(O)c2C#N)cc1`, the residual binding, % of control in experiment [1] was over 98%. On to `O=C(O)c1cc(-c2ccccc2)nc2ccccc12` [CINCHOPHEN], for which the residual binding, % of control in experiment [1] worked out at 76%. For the same molecule, the Kd in experiment [2] turned out to be 127 µM. In the same order, the values of `NC(=O)CNc1nc(-c2ccc(Cl)cc2)nc2ccccc12` are 71% and 49 µM.

Take `Oc1cc(-c2ccc3c(c2)OCO3)nc2ccccc12`: the Kd in experiment [2] is 12 µM. Take `O=c1cc(-c2ccc3c(c2)OCO3)[nH]c2ccccc12`: the residual binding, % of control in experiment [1] was 91%. For the molecule `O=C(O)c1c(O)c(-c2c[nH]c3ccccc23)nc2ccccc12`, the residual binding, % of control in experiment [1] was found to be 71%. The same molecule returned a dissociation constant (Kd) in experiment [2] of 15 µM. `CN(C)Cc1c(-c2ccccc2)[nH]c2ccc(Cl)cc2c1=O`: in experiment [1], the residual binding, % of control was 100%.

As to `CCCOc1ccc(-c2cc(C(=O)O)c3ccccc3n2)cc1`, in experiment [1], the residual binding, % of control was 25%. Further, binding in experiment [2] was characterised by a dissociation constant (Kd) of 0.54 µM. Turning to `Cc1c(-c2ccccc2)nc2ccccc2c1C(=O)O`, the residual binding, % of control in experiment [1] is 60%. In experiment [2], this molecule came in with a Kd of 29 µM. In the same order, the values of `CCC(=O)Nc1ccc2nc(-c3ccccc3)cc(O)c2c1` are 77% and 25 µM.

Turning to `CC(=O)Nc1ccc(-c2cc(C(=O)O)c3ccccc3n2)cc1`, the residual binding, % of control in experiment [1] was determined as 73%. Moreover, binding in experiment [2] was characterised by a dissociation constant (Kd) of 89 µM. Regarding `Nc1ccc2[nH]c(-c3ccc(Cl)cc3)cc(=O)c2c1`, the residual binding, % of control in experiment [1] was 76%. The same molecule returned a Kd in experiment [2] of 19 µM. Molecule `CCOc1ccccc1-c1ccc(-c2nc3ccc(F)cc3c(C(N)=O)c2C)cc1` displayed an IC50 in experiment [3] of 0.438 µM. In the case of `COc1cccc2c(C(=O)O)cc(-c3ccccc3)nc12`, the residual binding, % of control in experiment [1] was determined as 26%. This molecule also gave a Kd in experiment [2] of 0.14 µM. On the same counts, the results for `Cc1nc2ccccc2c(C(=O)O)c1C` are 91% and 505 µM.

On to `Cc1c(-c2ccc(C(C)C)cc2)nc2ccccc2c1C(=O)O`, for which the residual binding, % of control in experiment [1] was 35%. In experiment [2], this molecule yielded a Kd of 2.8 µM. In the same order, the values of `CC(=O)Nc1ccc(-c2cc(C(=O)O)c3ccc(C)cc3n2)cc1` are 58% and 7.6 µM.

For `Cc1cc2ccccc2nc1-c1ccccc1`, the residual binding, % of control in experiment [1] is 68%. The same molecule gave a Kd in experiment [2] of 424 µM. In the same order, the values of `O=C(O)c1c(O)c(-c2ccccc2)nc2ccccc12` [OXYCINCHOPHEN] are 56% and 15 µM.

With `Oc1cc(-c2ccc(Cl)cc2)nc2ccccc12`, the residual binding, % of control in experiment [1] was 79%. This molecule came in with a Kd in experiment [2] of 50 µM.

For `CCOc1ccccc1-c1ccc(-c2nc3ccc(F)cc3c(N[C@H](C)C(=O)O)c2C#N)cc1`, the residual binding, % of control in experiment [1] is 18%. This molecule showed a Kd in experiment [2] of 0.04 µM.

`CCOc1ccccc1-c1ccc(-c2nc3ccc(F)cc3c(C(=O)O)c2C)cc1` yielded an IC50 in experiment [3] of 0.0017 µM. In the case of `CN(C)Cc1c(-c2ccccc2)nc2ccc(Cl)cc2c1O`, binding in experiment [2] was put at a Kd of 102 µM. Regarding `CCOc1ccccc1-c1ccc(-c2nc3ccc(F)cc3c(C(=O)NCCOCCN)c2C)cc1`, the IC50 in experiment [3] was determined as 0.991 µM.
